Screening data as filed in PubChem BioAssay.
In the library only some 4% were active in any assay of this set; here they are far more common.
KCNQ1 block = blocks the human KCNQ1 potassium channel. AID 2642. B-score at 10 µM. P51787. 310,000 compounds, 1.3% hits. CHO-K1 KCNQ1, FluxOR thallium flux fluorescence; stronger effect = higher value;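 active = compounds whose thallium flux B-score, printed positive for inhibition, exceeds three library SD while starting fluorescence stays within three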;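 also: channel opened by potassium depolarization with thallium stimulus after 20 min compound exposure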
KCNQ1 act = potentiators or activators of human KCNQ1 potassium channel; 310,000 compounds, 0.35% hits; CHO-K1 KCNQ1, thallium flux FluxOR fluorescence; stronger effect = higher value; B-score at 10 µM;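 active = fluorescence ratio B-score, a plate-corrected score, at least three library SD, with initial intensity B-score within 5 SD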
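Material: CHO-K1 cells stably expressing KCNQ1. Medium: assay buffer for compound exposure, DMSO matched across wells. Reagent: K+/Tl+ depolarizing stimulus. Compound dosing: single-concentration screen. Times: 37 °C overnight plating, 90-min dark dye load, 20-min compound pretreatment. Technique: FluxOR Tl+ flux fluorescence.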
KCNK9 block = human KCNK9 channel inhibition; B-score at 10 µM; AID 488922; 310,000 compounds, 1.2% hits; HEK293 KCNK9, FluxOR thallium flux fluorescence; stronger effect = lower value; Q9NPC2;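 active = ratio B-score over 3 SD below the library mean, with starting fluorescence within 5 SD of its mean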;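 also: negative B-score means less thallium flux so channel inhibition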
PHOSPHO1 inh = PHOSPHO1 (human) inhibition; inhibition, % at 13.3 µM; recombinant PHOSPHO1, absorbance phosphatase assay; 290,000 compounds, 1.1% hits; AID 1565; in the data active = inhibition above about 60%
hERG protect = shields human hERG channel from block by proarrhythmic agents; 310,000 compounds, 0.51% hits; AID 1511; Q12809; CHO-hERG, FluxOR thallium flux, dofetilide IC70 present; activation (rescue from dofetilide block), less the hit threshold, % at 10 µM;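 active = activation above the mean of controls blocked by dofetilide plus 5 SD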;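 also: thallium influx through hERG after potassium depolarization seen as dye fluorescence rise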
KCNK3 inh = human KCNK3 channel inhibition, primary screen | O14649 | CHO-KCNK3 thallium flux, FluxOR fluorescence; stronger effect = lower value | B-score at 10 µM | 340,000 compounds, 0.84% hits;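 active = B-score under library mean minus 4 SD, starting fluorescence ratio at most library mean plus 5 SD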;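 also: more negative B-score means stronger inhibition of thallium flux through KCNK3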
Target sequence (O14649 whole entry, looked up): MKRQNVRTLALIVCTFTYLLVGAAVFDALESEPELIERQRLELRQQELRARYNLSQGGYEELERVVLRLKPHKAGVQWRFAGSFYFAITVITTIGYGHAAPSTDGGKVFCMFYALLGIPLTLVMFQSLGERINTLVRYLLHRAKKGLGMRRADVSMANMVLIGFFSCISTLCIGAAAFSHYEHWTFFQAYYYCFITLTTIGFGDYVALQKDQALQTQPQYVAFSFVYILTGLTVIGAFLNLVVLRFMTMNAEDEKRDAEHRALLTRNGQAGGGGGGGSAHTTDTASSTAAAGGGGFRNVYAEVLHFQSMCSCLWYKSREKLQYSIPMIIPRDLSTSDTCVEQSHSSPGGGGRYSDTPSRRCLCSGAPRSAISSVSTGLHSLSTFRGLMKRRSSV
The depositor's hits bear a star; i = inactive; · = no result given.

SMILES	KCNQ1 block	KCNQ1 act	KCNK9 block	PHOSPHO1 inh	hERG protect	KCNK3 inh
COC(=O)c1sc(NC(=O)c2c(-c3ccccc3)noc2C)nc1C	i	i	i	65.8*	-4.6	i
Cc1sccc1C1C(C#N)=C(N)SC(N)=C1C#N	i	i	i	-0.6	-1.5	·
COc1ccc2cc(CN(Cc3ccco3)Cc3nnnn3C3CCCCC3)c(=O)[nH]c2c1	i	i	i	22.8	-11.3	i
COc1ccc(COC(=O)N/N=C/c2cccs2)cc1	i	i	i	·	0.4	i
CCN1CCN(c2cc(N3CCN(C(=O)c4ccco4)CC3)c3c4c(onc24)-c2ccccc2C3=O)CC1	8*	i	i	-8.1	-10.4	i
COc1cccc(C(c2sc3nc(C)nn3c2O)N2CCc3ccccc3C2)c1 (stereo unspecified)	i	i	i	74.4*	-12.1	i
CC(=O)NNC(=S)NC(=O)c1cccc([N+](=O)[O-])c1	i	i	i	57.5	-6.0	i
COc1ccc(N2C(=O)c3ccccc3NC2c2ccc(OC)c(Cn3nnc4ccccc43)c2)cc1 (stereo unspecified)	i	i	i	6.6	-5.4	i
COc1ccc(OC)c(NC(=O)c2cccnc2Sc2cc(C)ccc2C)c1	i	i	-7.59*	-0.8	-5.9	i
CC(C)(C)CC(=O)NC(=S)N1CCCCCC1	i	i	i	69.4*	-1.0	i
O=C(Nc1ccccc1)c1nc2ccccc2s1	i	i	i	11.7	-10.3	i
CCc1nc(SCC(=O)c2ccc(C)c(C)c2)n[nH]1	i	i	i	99.0*	-7.8	i
Cn1c(SCC(=O)c2ccccc2)nnc1-c1cnccn1	i	i	i	83.1*	-3.4	i
O=C(c1ccc2c(c1)OCO2)C1CCCN(Cc2ccc(OC(F)F)cc2)C1 (stereo unspecified)	i	i	i	19.1	-13.2	i
CCOC(=O)c1ccc(N2C(=O)CC(Sc3nnc(C)s3)C2=O)cc1 (stereo unspecified)	i	i	i	100.2*	-1.1	i
COc1cccc2sc(Nc3nc(-c4ccccn4)cs3)nc12	i	33*	-6.86*	27.9	24.4*	i
Cc1csc(C(=O)NN)c1N(C)C	i	i	i	8.1	-8.7	i
CS(=O)(=O)N(CC(=O)NC1CCCC1)C1CCCCC1	i	i	i	-37.3	6.5*	i
CN(C)c1ccc(C(=S)N2CCCCCC2)cc1	i	i	i	39.7	-11.2	i
CCOC(=O)C1(Cc2cccc(Cl)c2)CCCN(C(=O)c2ccc(C)nc2)C1 (stereo unspecified)	i	i	i	62.8*	-10.2	i
O=C(c1ccco1)N1CCN(c2ncnc3c2oc2ccccc23)CC1	i	i	i	10.4	-8.2	i
Cc1nn(CCc2n[nH]c(=S)n2C)c(C)c1Br	i	i	i	85.0*	-12.2	i
CC(C)(C)c1ccc(OCCCC(=O)Nc2cccc(S(=O)(=O)N3CCOCC3)c2)cc1	·	·	·	·	·	i
Cn1c(SCc2nc3ccccc3c(=O)[nH]2)nc2ccccc21	i	i	i	5.0	-8.2	i
CCCCCC(=O)Nc1nc(C)c(-c2csc(Nc3ccccc3OC)n2)s1	i	i	i	74.3*	-4.8	i
NC(=O)C1CCN(C2=C(NS(=O)(=O)c3ccccc3)C(=O)c3ccccc3C2=O)CC1	i	i	i	27.3	-14.8	i
CCn1nc(C)cc1-c1nnc(Sc2ncc([N+](=O)[O-])s2)n1C	11*	i	i	24.2	-26.4	i
CCN(CC)S(=O)(=O)c1ccc(-c2nnc(SCC(=O)Nc3nnc(C)s3)n2CC)cc1	i	i	i	36.7	-9.8	i
COc1cc(C(=O)N2CCN(C(=O)C3CCCO3)CC2)cc(OC)c1OC (stereo unspecified)	·	·	·	·	·	i
Cn1c(=O)oc2cc(S(=O)(=O)N3CCN(Cc4ccc5c(c4)OCO5)CC3)ccc21	i	i	i	72.0*	-14.0	i
